Data set [1] can be described thus: Inhibition of Wnt3a activated Wnt/beta-catenin signaling (unknown origin) expressed in HEK293 cells harboring TCF/LEF-responsive luciferase preincubated with cells followed by Wnt3a addition and measured after 24 hrs by luciferase reporter gene assay. Format: cell-based. As to conditions: Homo sapiens. The procedure, abridged: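 HEK293 cells stably carrying TOPFlash/GFP were plated at 2000/well in DMEM with 10% FBS and kept overnight at 37 °C. Compound was pin-transferred, then recombinant human Wnt-3a was added (200 ng/mL working stock). After 24 h at 37 °C, ONE-Glo luminescence was read after 30 min. IC50 is mean ± SE from three independent experiments.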

For data set [2], the system named is HEK293. The experiment in a line: Growth inhibition of HEK293 cells harboring Wnt after 24 hrs by CellTiter-Fluor assay. Format: cell-based. The note with it: human, hek293, 24 h. The procedure, abridged: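 HEK293 cells stably carrying the TOPFlash reporter were plated at 2000/well in DMEM with 10% FBS and incubated overnight. Compound was added with recombinant human Wnt-3a, then incubated 24 h at 37 °C. CellTiter-Fluor reagent was added and fluorescence read after 30 min at 37 °C.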

The subject of data set [3] is HEK293. Kind of data set: Growth inhibition of unstimulated HEK293 cells up to 100 uM after 72 hrs by CellTiter-Fluor assay. Format: cell-based. As to conditions: human, hek293, 72 h. The procedure, abridged:
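Unstimulated HEK293 cells were plated at 3.5×10^5/well and grown for 24 h, then incubated with compound for 72 h. Viability was read with CellTiter-Fluor.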

Data set [4] in a line: Oral bioavailability in mouse. The note with it: in vivo. It is filed as ADME, organism-based.
The subject of data set [5] is HEK293. The experiment in a line: Inhibition of LiCl-activated Wnt/beta-catenin/Axin signaling (unknown origin) expressed in HEK293 cells assessed as degradation of beta-catenin by measuring decrease in beta-catenin protein expression after 24 hrs by Western blot method. The note with it: Homo sapiens. Format: cell-based. Put shortly: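 HEK293 cells were treated with compound in the presence of lithium chloride for 24 h. Lysis buffer contained 10 mM HEPES, 100 μM EDTA, 10 mM KCl, 0.5% NP40 and inhibitors. Protein was quantified by BCA, resolved on 10% SDS-PAGE, and immunoblotted for β-catenin.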
A general note: Immunoblotting shows a protein as a band on a membrane.

The next data set has as its target Axin-1 (Homo sapiens) (UniProt O15169). Kind of data set: Stabilization of Axin1 in human HuH7 cells assessed as decrease in lipid accumulation at 5 uM after 36 hrs by nile red staining based fluorescence microscopic method. It is filed as cell-based. Put shortly: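 Huh7 cells on collagen I-coated coverslips were treated with 5 μM compound for 36 h, then with 200 μM sodium oleate for a further 12–16 h. Cells were stained with 1 μM Nile red in HBSS for 10 min at 37 °C in the dark and imaged by fluorescence microscopy at 552/636 nm.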

pIC50: −log10 of the molar value. The source made the active and inactive calls. The rule behind the calls is not given here.

The record followed here is ChEMBL document CHEMBL4371095, “Triazole-Based Inhibitors of the Wnt/β-Catenin Signaling Pathway Improve Glucose and Lipid Metabolisms in Diet-Induced Obese Mice” (J Med Chem, 2019).

Sequence of Axin-1 (Homo sapiens) (O15169 whole entry): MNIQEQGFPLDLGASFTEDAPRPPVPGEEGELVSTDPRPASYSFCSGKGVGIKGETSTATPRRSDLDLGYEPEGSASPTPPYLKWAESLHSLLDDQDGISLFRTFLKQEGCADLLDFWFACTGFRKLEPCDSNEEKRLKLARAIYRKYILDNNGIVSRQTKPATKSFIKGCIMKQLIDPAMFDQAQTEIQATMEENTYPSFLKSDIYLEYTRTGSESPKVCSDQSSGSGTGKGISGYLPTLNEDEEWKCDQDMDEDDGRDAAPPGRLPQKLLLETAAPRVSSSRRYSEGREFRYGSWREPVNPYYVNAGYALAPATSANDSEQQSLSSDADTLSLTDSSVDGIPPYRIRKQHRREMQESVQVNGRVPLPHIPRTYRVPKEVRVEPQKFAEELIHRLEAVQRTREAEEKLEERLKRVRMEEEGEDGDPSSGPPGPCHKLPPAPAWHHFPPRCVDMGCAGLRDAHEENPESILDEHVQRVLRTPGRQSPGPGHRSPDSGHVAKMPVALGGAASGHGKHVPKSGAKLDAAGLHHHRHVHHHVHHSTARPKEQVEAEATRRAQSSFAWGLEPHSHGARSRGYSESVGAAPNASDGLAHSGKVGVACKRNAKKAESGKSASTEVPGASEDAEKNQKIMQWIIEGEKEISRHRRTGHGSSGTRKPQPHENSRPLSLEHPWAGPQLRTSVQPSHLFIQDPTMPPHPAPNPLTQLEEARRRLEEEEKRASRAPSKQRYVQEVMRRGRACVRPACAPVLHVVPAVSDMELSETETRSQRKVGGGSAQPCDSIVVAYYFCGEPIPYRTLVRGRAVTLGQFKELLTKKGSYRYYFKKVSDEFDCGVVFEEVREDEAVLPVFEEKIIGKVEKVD

On to `CCc1c(C(=O)Nc2ccc3ccccc3n2)nnn1-c1ccccc1F`, for which the pIC50 (commonly the negative decadic logarithm of the IC50, by convention in mol/L) in data set [1] was 8.33. Moreover, in the data set with HEK293 [2], the “growth inhibition (GI)” value was “Non-Toxic”.

`Cc1c(C(=O)Nc2ccc3ccccc3n2)nnn1-c1ccccc1F`: the pIC50 in data set [1] is 8.92. Also, the figures for the “growth inhibition (GI)” value with HEK293 [2] and in the data set on HEK293 [3] were “Non-Toxic” and “Toxic”, respectively.

As for `Cc1ccccc1-n1nnc(C(=O)Nc2ccc3cc(Br)ccc3n2)c1C`, the pIC50 in data set [1] is 6.08. Also, in the data set with HEK293 [2], the “growth inhibition (GI)” value was “Non-Toxic”.

Turning to `Cc1c(C(=O)Nc2ccc3ccccc3n2)nnn1-c1ccccc1Br`, the negative-log IC50 (pIC50) in data set [1] was 8.12. The “growth inhibition (GI)” value in the data set on HEK293 [2] is reported as “Non-Toxic”.

`Cc1cc(/C=C/c2ccc3cc(N(C)C)ccc3[n+]2C)c(C)n1-c1ccccc1` [PYRVINIUM] gave a negative-log IC50 (pIC50) in data set [1] of 6.12. Besides, the bioavailability – broadly, dose-corrected exposure relative to a reference, in per cent – in data set [4] was under 1%.

The compound `Cc1c(C(=O)Nc2ccc3ccccc3n2)nnn1-c1cccc2ccccc12` had a pIC50 in data set [1] of 5.26. Also, the “growth inhibition (GI)” value in the data set on HEK293 [2] was “Non-Toxic”. Besides, the inhibition result in the data set on HEK293 [5] was “inactive”.

Consider `Cc1ccccc1-n1nnc(C(=O)Nc2ccc3cc(CN4CCOCC4)ccc3n2)c1C`, for which, in data set [1], the pIC50 was 5.89. Further, the “growth inhibition (GI)” value in the data set with HEK293 [2] is given as “Non-Toxic”.

The compound `Cc1ccc(-n2nnc(C(=O)Nc3ccc4ccccc4n3)c2C)cc1` gave a pIC50 in data set [1] of under 5.00. The “growth inhibition (GI)” value in the data set on HEK293 [2] is listed as “Non-Toxic”.

On to `Cc1c(C(=O)Nc2ccc3ccccc3n2)nnn1-c1ccccc1C(N)=O`, for which, in data set [1], the pIC50 was under 5.00. The “growth inhibition (GI)” value in the data set with HEK293 [2] was “Non-Toxic”.

As to `CC(C)c1c(C(=O)Nc2ccc3ccccc3n2)nnn1-c1ccccc1F`, in data set [1], the pIC50 is 7.60. In addition, the “growth inhibition (GI)” value in the data set with HEK293 [2] was “Non-Toxic”.

In data set [1], `Cc1ccccc1-n1nnc(C(=O)Nc2ccc3ccccc3c2)c1C` showed a pIC50 of 5.31. Further, the “growth inhibition (GI)” value in the data set on HEK293 [2] is given as “Non-Toxic”.

On to `Cc1cccc(-n2nnc(C(=O)Nc3ccc4ccccc4n3)c2C)c1C`, for which, in data set [1], the pIC50 was 6.85. For the same compound, in the data set on HEK293 [2], the “growth inhibition (GI)” value is given as “Non-Toxic”.

In turn, `Cc1ccccc1-n1nnc(C(=O)Nc2ccc3cc(CN4CCSCC4)ccc3n2)c1C` had a pIC50 in data set [1] of 6.64. The “growth inhibition (GI)” value in the data set with HEK293 [2] is on record as “Non-Toxic”.

With `CC(=O)c1ccccc1-n1nnc(C(=O)Nc2ccc3ccccc3n2)c1C`, in data set [1], the pIC50 was 5.06. For the same compound, in the data set on HEK293 [2], the “growth inhibition (GI)” value is on record as “Non-Toxic”.

In data set [1], `Cc1ccccc1-n1nnc(C(=O)Nc2ccc3cc(CN4CCCCC4)ccc3n2)c1C` had a pIC50 of 5.92. Further, in the data set with HEK293 [2], the “growth inhibition (GI)” value is “Non-Toxic”.

Regarding `Cc1cccc(-n2nnc(C(=O)Nc3ccc4ccccc4n3)c2C)c1`, in data set [1], the pIC50 is under 5.00. In the data set with HEK293 [2], the “growth inhibition (GI)” value was “Non-Toxic”.

`Cc1c(C(=O)Nc2ccc3ccccc3n2)nnn1-c1ccccc1C#N` gave a pIC50 in data set [1] of 7.47. Further, the “growth inhibition (GI)” value with HEK293 [2] was “Non-Toxic”.

As to `Cc1ccc(-n2nnc(C(=O)Nc3ccc4ccccc4n3)c2C)c(C)c1`, the pIC50 in data set [1] is 6.57. Further, in the data set with HEK293 [2], the “growth inhibition (GI)” value was “Non-Toxic”.

Consider `COc1ccccc1-n1nnc(C(=O)Nc2ccc3ccccc3n2)c1C`, for which the pIC50 in data set [1] was 7.74. Moreover, the “growth inhibition (GI)” value in the data set on HEK293 [2] is reported as “Non-Toxic”.

As to `Oc1nc(-c2ccc(C(F)(F)F)cc2)nc2c1CSCC2`, at Axin-1 (Homo sapiens), the result was Active.

As to `Cc1c(C(=O)Nc2ccc3ccccc3n2)nnn1-c1ccccc1N1CCOCC1`, the pIC50 in data set [1] was 5.72. Besides, the “growth inhibition (GI)” value in the data set with HEK293 [2] is reported as “Non-Toxic”.

`Cc1c(C(=O)Nc2ccc3ccccc3n2)nnn1-c1ccccc1-c1ccccc1` showed a pIC50 in data set [1] of 6.41. Besides, in the data set on HEK293 [2], the “growth inhibition (GI)” value is recorded as “Non-Toxic”.
